# Bioassay records (PubChem)
# This is a sample that favours compounds with a hit; in the whole collection about 1.8% have one here.
# CHRM5 agonist = human M5 muscarinic receptor agonists, primary screen, CHO-K1 cells, Fluo-8 calcium fluorescence. Muscarinic acetylcholine receptor M5 (Homo sapiens), P08912. CHO-K1 hM5 cells; 0% DMSO wells, 100% maximal acetylcholine response. activation, % at 3 µM. 0.19% of 360,000 active. AID 624037, 2012;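 active means activation above the run's mean over test compounds plus 3 SD, cut at about 23% in these data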;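 further: signal is peak over basal fluorescence ratio across the kinetic read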
# M4 PAM = human M4 muscarinic receptor positive allosteric modulators, primary screen, CHO-K1 cells, Fluo-8 calcium fluorescence | CHO-K1 hM4/Gqi5, ACh EC20; 0% = ACh EC20, 100% = maximal ACh | 0.4% of 360,000 active | activation, % at 3 µM | Muscarinic acetylcholine receptor M4 (Homo sapiens), P08173;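 active means activation above its plate's cutoff, the mean activation of sample wells plus 3 SD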
# Target sequence (P08173 whole entry, looked up): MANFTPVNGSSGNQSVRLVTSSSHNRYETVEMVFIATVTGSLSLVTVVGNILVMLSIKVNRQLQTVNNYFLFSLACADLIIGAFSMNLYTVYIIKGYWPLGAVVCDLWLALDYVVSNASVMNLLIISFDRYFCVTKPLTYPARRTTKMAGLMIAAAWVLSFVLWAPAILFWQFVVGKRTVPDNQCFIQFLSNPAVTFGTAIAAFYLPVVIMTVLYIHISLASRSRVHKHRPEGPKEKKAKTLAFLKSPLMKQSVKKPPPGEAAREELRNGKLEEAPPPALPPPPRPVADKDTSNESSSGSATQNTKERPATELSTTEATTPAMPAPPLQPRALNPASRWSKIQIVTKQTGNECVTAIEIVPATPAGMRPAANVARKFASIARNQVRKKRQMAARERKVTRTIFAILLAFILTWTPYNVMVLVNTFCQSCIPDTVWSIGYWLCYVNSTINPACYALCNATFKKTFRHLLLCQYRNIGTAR
# M5 antag = human M5 muscarinic receptor antagonists, primary screen, CHO cells, Fluo-8 calcium fluorescence | Muscarinic acetylcholine receptor M5 (Homo sapiens), P08912 | CHO-hM5 cells, ACh EC80 | inhibition, % at 3 µM | 0.59% of 360,000 active;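 active means inhibition above a per-plate cutoff, the mean of that plate's test compounds plus 3 SD, cut at about 27% in these data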;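 further: 0% = acetylcholine EC80 with DMSO and 100% = DMSO without agonist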
# M4 antag = human M4 muscarinic receptor antagonists, primary screen, CHO cells, Fluo-8 calcium fluorescence. Muscarinic acetylcholine receptor M4 (Homo sapiens), P08173. CHO-hM4 cells, ACh EC80. inhibition, % at 3 µM. 0.73% of 360,000 active;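 active means inhibition above its plate's cutoff, the mean inhibition of sample wells plus 3 SD, cut at about 27% in these data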;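 further: 0% = acetylcholine EC80 with DMSO and 100% = DMSO without agonist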
# CHRM5 PAM = human M5 muscarinic receptor positive allosteric modulators, primary screen, CHO-K1 cells, Fluo-8 calcium fluorescence | CHO-K1 hM5, ACh EC20 PAM; 0% = ACh EC20, 100% = ACh EC100 | Muscarinic acetylcholine receptor M5 (Homo sapiens), P08912 | activation, % at 3 µM | 0.3% of 360,000 active | AID 624038, 2012;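 active means activation above the run cutoff, the mean activation of all test compounds plus 3 SD, cut at about 18% in these data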
#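 System: CHO-K1 cell line with stable human muscarinic M5 receptor expression | Also added: EC20 acetylcholine as agonist stimulus | Compound: One concentration, 3 µM final (nominal) | Timing: Fluo-8 loading 80 min at 37 °C plus 30 min room temperature | Measured by: Fluo-8 calcium dye fluorescence, kinetic read | Read-out basis: % activation, ACh-normalized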
# CHRM4 agonist = human M4 muscarinic receptor agonists, primary screen, CHO-K1 cells, Fluo-8 calcium fluorescence; CHO-K1 hM4/Gqi5; vehicle 0%, full acetylcholine response 100%; Muscarinic acetylcholine receptor M4 (Homo sapiens), P08173; activation, % at 3 µM; 0.14% of 360,000 active;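 active means activation above the run mean over all test wells plus 3 SD, cut at about 32% in these data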;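 further: peak over basal fluorescence ratio per well then scaled between controls; 0% = DMSO wells and 100% = acetylcholine at EC100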
# * marks the source's active call; other numbers are inactive results; ! = not active in a repeat.
SMILES,CHRM5 agonist,M4 PAM,M5 antag,M4 antag,CHRM5 PAM,CHRM4 agonist
COc1ccc(C(=O)OCCCc2cc3ccccc3c(=O)o2)cc1,-2,-4,4,-5,-9,8
Cc1ccc(CNC(=O)C2=CCN(S(=O)(=O)c3ccc(C)cc3)CC2)cc1,0,-6,4,-4,-10,6
CCOc1cc(-c2noc(N)c2C#N)cc(OCC)c1OCC,-4,4,-1,-4,-3,0
O=C(CN1C(=O)NC2(CCCC2)C1=O)NCc1ccccc1,0,5,11,-11,-3,1
CC(NCc1ccc2c(c1)OCO2)C(=O)N1CCc2ccccc21 (centres undefined),0,23*,-5,-18,18,4
CCOC(=O)c1sc(NC(=O)c2ccc(Cl)s2)cc1C,1,4,-1,-2,-3,1
COc1ccc(NS(=O)(=O)c2cccc(NC(=O)c3ccc(Cl)nc3)c2)cc1,5,-12,35*,24,-18,15
CC(C)OCCCNc1ncnc2c1[nH]c1ccccc12,5,-12,30*,13,-28,24
CC1CCN(C(=O)Cn2cc(C#N)c3ccccc32)CC1,-1,-7,4,27*,14,2
OCCN(CC#CC(O)(c1ccccc1)c1ccccc1)CCO,-19,4,7,-9,-3,1
Cc1cc(C)cc(N(CCC(=O)O)S(=O)(=O)c2ccc(Cl)cc2)c1,1,-3,-10,36*,7,-1
Cc1ccc2c(CN3CCN(c4ccccc4)CC3)cc(=O)oc2c1,0,1,5,0,-2,0
CN(C)CCC(=O)C(Cc1ccccc1)c1ccccc1 (centres undefined),-18,-15,5,35*,-19,4
CCCc1nc2c3ccccc3ccn2c1Cc1cccc(F)c1,-8,-17,47*,57*,-22,-1
CS(=O)(=O)c1ccccc1C(=O)Nc1ccc(-c2nc3ccccc3[nH]2)cc1,-4,-1,-7,2,-1,3
CCOC(=O)N1CCC(N2CCCC(C(=O)c3cc(C)c(OC)c(C)c3)C2)CC1 (centres undefined),-11,-16,36*,21,-20,2
Cc1cc(Cl)ccc1NC(=O)/N=C1/NC(=O)CS1,2,8,2,-5,0,1
CC(=O)c1cccc(NC(=O)Nc2nc(C)cc(C)n2)c1,-1,1,5,-1,0,0
COc1ccc(C(=O)NC(=S)NNC(=O)c2ccccc2C)cc1,59*,-51,28*,12,-27,123*
Cc1cc(O)c(C(C)C)cc1NC(=O)Nc1ccc([N+](=O)[O-])cc1,1,1,18,-7,-3,5
CCOC(=O)C1=CCN(S(=O)(=O)c2ccc(C)cc2)[C@H]1c1ccccc1Cl,-6,-11,-1,1,-11,0
CC(=O)Nc1ccc(S(=O)(=O)NC2=C(N3CCN(Cc4ccccc4)CC3)C(=O)c3ccccc3C2=O)cc1,-2,0,19,31*!,-9,13
CC1CCCCN1C(=O)CSc1nc(-c2ccccc2)cc(=O)[nH]1 (centres undefined),1,9,-9,-3,20*,2
O=C1CSC(c2ccccn2)N1c1ccc(Br)cc1 (centres undefined),-13,-22,7,61*,3,0
Cc1csc2c(N3CCN(C(=S)Nc4ccc(C(F)(F)F)cc4)CC3)ncnc12,4,-22,30*,4,-22,11
SMILES,CHRM5 agonist,M4 PAM,M5 antag,M4 antag,CHRM5 PAM,CHRM4 agonist
O=C(c1ccccc1)n1c2ccccc2c(=O)n1-c1ccccc1CCl,-2,2,4,-7,0,2
O=C(OCC(=O)N1CCN(C(=O)c2ccco2)CC1)c1cc(-c2cccc(Br)c2)nc2ccccc12,6,-23,12,28*,-8,9
COc1ccc(NC(=S)Nc2cccc([N+](=O)[O-])c2)cc1,2,3,0,6,-2,4
CC1(c2ccc(OC(F)F)cc2)NC(=O)N(/N=C/c2c(O)ccc3ccccc23)C1=O (centres undefined),0,20*,2,8,0,1
CC1CCCC(NC(=O)c2cccc(S(=O)(=O)N3CCOCC3)c2)C1C (centres undefined),1,16*,-3,-19,-4,1
CCOc1cc(/C=N\NC(=O)CC(=O)NCCc2ccccc2)ccc1O,-1,-7,29*,7,-19,17
CCSc1ccc(-c2nn(-c3ccccc3)cc2/C=C(/C#N)C(=O)NC)cc1,-1,-4,-6,8,-3,1
O=C(NCCNC(=O)c1ccc(Cl)cc1Cl)c1ccco1,-2,16*,-11,-16,6,1
CCCCCC[n+]1c(-c2ccc(Cl)cc2Cl)csc1Nc1ccccc1,0,1,-4,-10,-3,0
CCC[C@@H]1CCCO[C@@](C(=O)NCc2cc(C)n(C)n2)(C(F)(F)F)C1,0,-1,11,7,2,0
O=CNCCCc1nc2ccccc2n1CCc1ccccc1,0,-1,9,-6,7,1
CC1C(=O)N(Cc2cn(CCC3OCCCO3)nn2)CCS(=O)(=O)N1Cc1ccc(-c2ccc(Cl)c(Cl)c2)cc1 (centres undefined),7,-12,36*,40*,-18,21
Cc1noc(C)c1C(=O)OCC(=O)Nc1ccc(N2CCOCC2)cc1,1,20*,11,-7,0,1
CC(=O)c1sc(NC(=O)CCCOc2ccc(Cl)cc2)nc1C,-1,12,1,-7,9,1
Cc1ccc(NS(=O)(=O)c2cc([N+](=O)[O-])ccc2NNC(=S)Nc2cccc(Cl)c2)c(C)c1,-1,-6,24,4,-13,6
CCOC(=O)C1CCCN(c2nc3c(C)cccn3c(=O)c2/C=C(\C#N)C(=O)NCc2ccco2)C1 (centres undefined),31*,-24,13,1,-27,6
C#CC[N+](C)(C)CCCCCCCCCCCC,-8,-15,21,53*,-19,0
